This is an account of results in ChEMBL document CHEMBL1142104, “Anti-HCV bioactivity of pseudoguaianolides from Parthenium hispitum” (J Nat Prod, 2007).

The nature of data set [1]: Cytotoxicity against Huh7 replicon cells. The data set is classed as cell-based. The note with it: human, huh-7.
The next data set deals with Hepatitis C virus. The data set can be described thus: Antiviral activity against HCV in Huh7 cells at 2 uM by subgenomic replicon assay. The data set is classed as functional, Hepacivirus hominis. Particulars: Huh-7; call rule not given here. Put shortly:
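Huh-7 replicon cells (luciferase reporter), grown to 85% confluency with >95% viability, seeded at 11 000 cells/well; compound added and incubated 48 h at 37 °C. Plates cooled 30 min to room temperature, luciferase reagent added, luminescence read after 3 min. Inhibition calculated with no-cell wells as low signal and compound-free cells as high signal; duplicate testing.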
On the technique in general: A replicon is a self-replicating genome or part of one, used to study replication in cells.

By inhibition is commonly meant the change of the read-out against control, counted positive when it falls. The low end stands for a weak effect, the high end for a strong effect. `C=C1C(=O)O[C@@H]2[C@H]1CC[C@H](COC(=O)C=C(C)C)[C@]1(O)CCC(=O)[C@@]21C` [HISPITOLIDE D]: the Activity result in data set [1] was “Not Active”. Moreover, the inhibition at 2 µM in the data set with Hepatitis C virus is 98%.
The matching figures for `C=C1C(=O)O[C@@H]2[C@H]1CC[C@H](COC(=O)/C(C)=C/C)[C@]1(O)CCC(=O)[C@@]21C` [HISPITOLIDE C]: “Not Active” and 98%.
Regarding `C=C1C(=O)O[C@@H]2[C@H]1CCC(COC(=O)CC(C)C)[C@]1(O)CCC(=O)[C@@]21C` (some centres undefined), in data set [1], the Activity result is listed as “Not Active”. This compound also showed an inhibition at 2 µM in the data set on Hepatitis C virus of 63%.
For `C=C1C(=O)O[C@@H]2[C@H]1CC[C@H](COC(=O)CC)[C@]1(O)CCC(=O)[C@@]21C` [HISPITOLIDE A] the same measures were “Not Active” and 55%.
For `C=C1C(=O)O[C@@H]2[C@H]1CC[C@H](COC(=O)CCC)[C@]1(O)CCC(=O)[C@@]21C` [HISPITOLIDE B] the same measures were “Not Active” and 90%.
For `C=C1C(=O)O[C@@H]2[C@H]1CCC(COC(=O)C(C)CC)[C@]1(O)CCC(=O)[C@@]21C` (some centres undefined) the same measures were “Not Active” and 25%.
In the case of `C=C1C(=O)O[C@@H]2[C@H]1CC[C@H](COC(=O)/C(C)=C\C)[C@]1(O)CCC(=O)[C@@]21C` [HISPITOLIDE E], the Activity entry in data set [1] is given as “Not Active”. In the data set on Hepatitis C virus, the inhibition at 2 µM is 65%.
